Measurements from ChEMBL document CHEMBL3425469, “Discovery of imidazo[2,1-b]thiazole HCV NS4B inhibitors exhibiting synergistic effect with other direct-acting antiviral agents” (J Med Chem, 2015).

What was measured:
Hepatitis C virus [1] = assay: Antiviral activity against Hepatitis C virus genotype 1b Con 1 infected in human HuH7 cells at 2.5 nM after 72 hrs by luciferase assay in presence of 0.04 nM daclatasvir; assay type: functional, Hepacivirus hominis, Huh-7
How it was run: (§1)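 Stable Con1 GT1b bicistronic luciferase replicon in Huh-7 cells, 8000 cells/well. Test compound and a marketed DAA or clemizole added alone or together at varied concentrations, 0.5% DMSO final. 72 h at 37°C, then luciferase read with Bright-Glo. Inhibition expressed as % of untreated control, with cytotoxicity run in parallel. CI and DRI derived by the Chou–Talalay median-effect method.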

Hepatitis C virus [2] = assay: Antiviral activity against Hepatitis C virus genotype 1b Con 1 infected in human HuH7 cells at 5 nM after 72 hrs by luciferase assay in presence of 7.5 uM clemizole; assay type: functional, Hepacivirus hominis, Huh-7
How it was run: (§2)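 Huh-7 cells stably carrying a GT1b Con1 bicistronic luciferase replicon, seeded at 8000 cells/well. The test compound and the partner DAA are dosed orthogonally at various concentrations, final 0.5% DMSO, then incubated 72 h at 37°C. Bright-Glo luciferase read-out gives replicon inhibition as % of untreated control. Cytotoxicity is checked in parallel by CellTiter-Fluor. CI and DRI are derived by the Chou–Talalay median-effect method.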

Hepatitis C virus [3] = assay: Antiviral activity against Hepatitis C virus genotype 1b harboring Y93H NS5A mutation transfected in human HuH7 cells after 72 hrs by luciferase assay; assay type: functional, cell-based, Hepacivirus hominis; conditions: Huh-7, 72 h
How it was run: (§3)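 Huh-7 cells were transiently electroporated with genotype 1b replicon RNA carrying the specified mutation and plated at 10000 cells/well. Compounds were added at 0.5% DMSO final for 72 h at 37°C. Read-out was Bright-Glo luciferase. EC50 is the mean of two independent runs within 2-fold of each other. A reference drug EC50 was measured alongside each mutant replicon to validate it.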

Hepatitis C virus [4] = assay: Antiviral activity against Hepatitis C virus genotype 1b Con 1 infected in human HuH7 cells at 80 nM after 72 hrs by luciferase assay in presence of 12.5 uM clemizole; assay type: functional, Hepacivirus hominis, Huh-7; how it was run: as §2
Hepatitis C virus [5] = assay: Antiviral activity against Hepatitis C virus genotype 1b Con 1 infected in human HuH7 cells at 80 nM after 72 hrs by luciferase assay in presence of 6 nM simeprevir; assay type: functional, Hepacivirus hominis, Huh-7; how it was run: as §2
Hepatitis C virus [6] = assay: Antiviral activity against Hepatitis C virus genotype 1b harboring H94R mutation transfected in human HuH7 cells after 72 hrs by luciferase assay; assay type: functional, cell-based, Hepacivirus hominis; conditions: Huh-7, 72 h; how it was run: as §3
Hepatitis C virus [7] = assay: Antiviral activity against Hepatitis C virus genotype 1b Con 1 infected in human HuH7 cells at 2.5 nM after 72 hrs by luciferase assay in presence of 5 uM clemizole; assay type: functional, Hepacivirus hominis, Huh-7; how it was run: as §1
Hepatitis C virus [8] = assay: Antiviral activity against Hepatitis C virus genotype 1b Con 1 infected in human HuH7 cells at 40 nM after 72 hrs by luciferase assay in presence of 0.08 nM daclatasvir; assay type: functional, Hepacivirus hominis, Huh-7; how it was run: as §2
Hepatitis C virus [9] = assay: Antiviral activity against Hepatitis C virus genotype 1b Con 1 infected in human HuH7 cells at 5 nM after 72 hrs by luciferase assay in presence of 15 uM clemizole; assay type: functional, Hepacivirus hominis, Huh-7; how it was run: as §2
Hepatitis C virus [10] = assay: Antiviral activity against Hepatitis C virus genotype 1b Con 1 infected in human HuH7 cells at 5 nM after 72 hrs by luciferase assay in presence of 0.08 nM daclatasvir; assay type: functional, Hepacivirus hominis, Huh-7; how it was run: as §2
Hepatitis C virus [11] = assay: Antiviral activity against Hepatitis C virus genotype 1b Con 1 infected in human HuH7 cells at 80 nM after 72 hrs by luciferase assay in presence of 3 nM simeprevir; assay type: functional, Hepacivirus hominis, Huh-7; how it was run: as §2
Hepatitis C virus [12] = assay: Antiviral activity against Hepatitis C virus genotype 1b Con 1 infected in human HuH7 cells at 20 nM after 72 hrs by luciferase assay in presence of 0.02 nM daclatasvir; assay type: functional, Hepacivirus hominis, Huh-7; how it was run: as §1
Hepatitis C virus [13] = assay: Antiviral activity against Hepatitis C virus genotype 1b Con 1 infected in human HuH7 cells at 40 nM after 72 hrs by luciferase assay in presence of 20 uM clemizole; assay type: functional, Hepacivirus hominis, Huh-7; how it was run: as §2
Hepatitis C virus [14] = assay: Antiviral activity against Hepatitis C virus genotype 1b Con 1 infected in human HuH7 cells at 10 nM after 72 hrs by luciferase assay in presence of 15 uM clemizole; assay type: functional, Hepacivirus hominis, Huh-7; how it was run: as §1
Hepatitis C virus [15] = assay: Antiviral activity against Hepatitis C virus genotype 1b Con 1 infected in human HuH7 cells at 5 nM after 72 hrs by luciferase assay in presence of 10 uM clemizole; assay type: functional, Hepacivirus hominis, Huh-7; how it was run: as §2
Hepatitis C virus [16] = assay: Antiviral activity against Hepatitis C virus genotype 1b Con 1 infected in human HuH7 cells at 5 nM after 72 hrs by luciferase assay in presence of 24 nM simeprevir; assay type: functional, Hepacivirus hominis, Huh-7; how it was run: as §2
Hepatitis C virus [17] = assay: Antiviral activity against Hepatitis C virus genotype 1b Con 1 infected in human HuH7 cells at 20 nM after 72 hrs by luciferase assay in presence of 17.5 uM clemizole; assay type: functional, Hepacivirus hominis, Huh-7; how it was run: as §2
Hepatitis C virus [18] = assay: Antiviral activity against Hepatitis C virus genotype 1b Con 1 infected in human HuH7 cells at 10 nM after 72 hrs by luciferase assay in presence of 12.5 uM clemizole; assay type: functional, Hepacivirus hominis, Huh-7; how it was run: as §1
Hepatitis C virus [19] = assay: Antiviral activity against Hepatitis C virus genotype 1b Con 1 infected in human HuH7 cells at 160 nM after 72 hrs by luciferase assay in presence of 60 nM sofobuvir; assay type: functional, Hepacivirus hominis, Huh-7; how it was run: as §1
Hepatitis C virus [20] = assay: Antiviral activity against Hepatitis C virus genotype 1b harboring M423I NS5B (thumb 2) mutation transfected in human HuH7 cells after 72 hrs by luciferase assay; assay type: functional, cell-based, Hepacivirus hominis; conditions: Huh-7, 72 h; how it was run: as §3
Hepatitis C virus [21] = assay: Antiviral activity against Hepatitis C virus genotype 1b Con 1 infected in human HuH7 cells at 80 nM after 72 hrs by luciferase assay in presence of 24 nM simeprevir; assay type: functional, Hepacivirus hominis, Huh-7; how it was run: as §2
Hepatitis C virus [22] = assay: Antiviral activity against Hepatitis C virus genotype 1b Con 1 infected in human HuH7 cells at 160 nM after 72 hrs by luciferase assay in presence of 24 nM simeprevir; assay type: functional, Hepacivirus hominis, Huh-7; how it was run: as §1
Hepatitis C virus [23] = assay: Antiviral activity against Hepatitis C virus genotype 1b Con 1 infected in human HuH7 cells at 20 nM after 72 hrs by luciferase assay in presence of 20 uM clemizole; assay type: functional, Hepacivirus hominis, Huh-7; how it was run: as §2
[24] = Cytotoxicity against human HuH7 cells assessed as cell proliferation by cell titer assay; assay type: cell-based, Huh-7
How it was run: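 Huh-7 cells carrying GT1b Con1 bicistronic replicon seeded at 8000 cells/well; compound added at 0.5% DMSO final, 37°C for 72 h. Proliferation read with CellTiter-Fluor reagent per manufacturer; CC50 fitted from concentration-response, average of at least two independent determinations.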

Hepatitis C virus [25] = assay: Antiviral activity against Hepatitis C virus genotype 1b Con 1 infected in human HuH7 cells at 2.5 nM after 72 hrs by luciferase assay in presence of 6 nM simeprevir; assay type: functional, Hepacivirus hominis, Huh-7; how it was run: as §1
Hepatitis C virus [26] = assay: Antiviral activity against Hepatitis C virus genotype 1b Con 1 infected in human HuH7 cells at 2.5 nM after 72 hrs by luciferase assay in presence of 12.5 uM clemizole; assay type: functional, Hepacivirus hominis, Huh-7; how it was run: as §1
Hepatitis C virus [27] = assay: Antiviral activity against Hepatitis C virus genotype 1b Con 1 infected in human HuH7 cells at 10 nM after 72 hrs by luciferase assay in presence of 6 nM simeprevir; assay type: functional, Hepacivirus hominis, Huh-7; how it was run: as §1
Hepatitis C virus [28] = assay: Antiviral activity against Hepatitis C virus genotype 1b Con 1 infected in human HuH7 cells at 160 nM after 72 hrs by luciferase assay in presence of 15 uM clemizole; assay type: functional, Hepacivirus hominis, Huh-7; how it was run: as §1

Structure (SMILES): O=C(c1nc2scc(C3CC3)n2c1Cl)N1CCN(C2CCCC2)C(=O)C1
- CI (Hepatitis C virus [1]): 0.89
- CI (Hepatitis C virus [2]): 0.6
- EC50 (Hepatitis C virus [3]): 14 nM
- CI (Hepatitis C virus [4]): 0.95
- CI (Hepatitis C virus [5]): 0.37
- EC50 (Hepatitis C virus [6]): 3980 nM
- CI (Hepatitis C virus [7]): 1.22
- CI (Hepatitis C virus [8]): 0.53
- CI (Hepatitis C virus [9]): 0.99
- CI (Hepatitis C virus [10]): 0.66
- CI (Hepatitis C virus [11]): 0.62
- CI (Hepatitis C virus [12]): 0.98
- CI (Hepatitis C virus [13]): 1.2
- CI (Hepatitis C virus [14]): 1.05
- CI (Hepatitis C virus [15]): 0.75
- CI (Hepatitis C virus [16]): 1.31
- CI (Hepatitis C virus [17]): 1.18
- CI (Hepatitis C virus [18]): 0.81
- CI (Hepatitis C virus [19]): 0.58
- EC50 (Hepatitis C virus [20]): 9 nM
- CI (Hepatitis C virus [21]): 0.87
- CI (Hepatitis C virus [22]): 0.87
- CI (Hepatitis C virus [23]): 1.03
- CC50 [24]: > 10000 nM
- CI (Hepatitis C virus [25]): 0.59
- CI (Hepatitis C virus [26]): 1.07
- CI (Hepatitis C virus [27]): 0.54
- CI (Hepatitis C virus [28]): 1.45
